Converted amounts (≈) assume the structure as drawn. The source made the active and inactive calls.
Legend:
[1] = target: T1, Voltage-gated potassium channel, KQT; KCNQ2(Kv7.2)/KCNQ3(Kv7.3) (Homo sapiens) (UniProt O43526+O43525); test: Activation of human Kv7.2/7.3 by patch clamp method relative to ML213
How it was run: (§1)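 Kv7.2/7.3 EC50s were measured on the IonWorks Quattro (IWQ) automated patch-clamp platform. Efficacy is expressed as % of the maximal response to the reference opener ML213.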

[2] = target: T2, Potassium voltage-gated channel subfamily KQT member 4 (Homo sapiens, UniProt P56696); test: Activation of human Kv7.4 by patch clamp method
T2 sequence (P56696 whole entry): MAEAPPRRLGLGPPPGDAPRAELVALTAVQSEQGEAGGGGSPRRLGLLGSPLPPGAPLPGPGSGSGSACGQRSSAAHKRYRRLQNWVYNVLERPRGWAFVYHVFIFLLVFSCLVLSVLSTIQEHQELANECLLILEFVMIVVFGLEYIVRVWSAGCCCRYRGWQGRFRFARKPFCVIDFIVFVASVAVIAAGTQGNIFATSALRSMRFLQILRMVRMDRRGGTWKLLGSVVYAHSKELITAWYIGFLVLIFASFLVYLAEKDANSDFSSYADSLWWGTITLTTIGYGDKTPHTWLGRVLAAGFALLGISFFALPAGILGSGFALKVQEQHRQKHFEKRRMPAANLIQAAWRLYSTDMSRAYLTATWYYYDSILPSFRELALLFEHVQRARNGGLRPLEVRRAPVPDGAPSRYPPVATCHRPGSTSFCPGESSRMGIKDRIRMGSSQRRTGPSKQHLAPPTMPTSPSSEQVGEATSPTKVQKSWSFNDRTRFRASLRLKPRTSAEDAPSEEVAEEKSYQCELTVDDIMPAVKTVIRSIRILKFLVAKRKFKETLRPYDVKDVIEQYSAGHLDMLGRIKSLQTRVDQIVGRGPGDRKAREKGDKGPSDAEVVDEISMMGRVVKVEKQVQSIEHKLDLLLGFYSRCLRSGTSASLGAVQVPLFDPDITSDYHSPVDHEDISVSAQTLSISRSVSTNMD

[3] = target: Voltage-gated potassium channel, KQT; KCNQ2(Kv7.2)/KCNQ3(Kv7.3) (Homo sapiens, UniProt O43525+O43526); test: Activation of human Kv7.2/7.3 by patch clamp method; how it was run: as §1
[4] = target: Voltage-gated potassium channel KCNQ3/KCNQ5 (Homo sapiens, UniProt O43525+Q9NR82); test: Activation of human Kv7.3/7.5 by patch clamp method
P-gp = test: Substrate activity at P-gp (unknown origin) assessed as efflux ratio; format: ADME; settings: human, not told
[5] = Kinetic aqueous solubility of the compound by CAD or CLND method; format: physicochemical; settings: buffer; read-out: Kinetic_solubility
[6] = target: T1, Voltage-gated potassium channel, KQT; KCNQ2(Kv7.2)/KCNQ3(Kv7.3) (Homo sapiens); test: Activation of human Kv7.2/7.3 assessed as difference in G-V midpoint between pre-compound and post-compound conditions at 6 uM at -90 mV holding potential by QPatch method; format: protein-complex assay
[7] = target: T1, Voltage-gated potassium channel, KQT; KCNQ2(Kv7.2)/KCNQ3(Kv7.3) (Homo sapiens); test: Activation of human Kv7.2/7.3 assessed as difference in G-V midpoint between pre-compound and post-compound conditions at 1.2 uM at -90 mV holding potential by QPatch method; format: protein-complex assay
[8] = target: T1, Voltage-gated potassium channel, KQT; KCNQ2(Kv7.2)/KCNQ3(Kv7.3) (Homo sapiens); test: Activation of human Kv7.2/7.3 assessed as difference in G-V midpoint between pre-compound and post-compound conditions at 0.24 uM at -90 mV holding potential by QPatch method; format: protein-complex assay
[9] = target: T1, Voltage-gated potassium channel, KQT; KCNQ2(Kv7.2)/KCNQ3(Kv7.3) (Homo sapiens); test: Activation of human Kv7.2/7.3 assessed as difference in G-V midpoint between pre-compound and post-compound conditions at 0.048 uM at -90 mV holding potential by QPatch method; format: protein-complex assay
[10] = target: T1, Voltage-gated potassium channel, KQT; KCNQ2(Kv7.2)/KCNQ3(Kv7.3) (Homo sapiens); test: Activation of human Kv7.2/7.3 assessed as difference in G-V midpoint between pre-compound and post-compound conditions at 30 uM at -90 mV holding potential by QPatch method; format: protein-complex assay
[11] = Ratio of drug level in brain to blood of iv dosed mouse; format: ADME, organism-based; settings: brain and blood
Mus musculus [12] = test: Anti-seizure activity in CD-1 mouse assessed as increase in seizure threshold at 10 to 60 mg/kg, po by maximal electroshock-threshold test; format: functional, organism-based
[13] = Activation of Kv7 from rat cortical neurons assessed as reduction in spontaneous neuronal firing activity after 15 mins by multi-electrode array method; settings: 0.25 h
Mus musculus [14] = test: Toxicity in CD-1 mouse at 10 to 60 mg/kg, po by rotarod test; format: organism-based; settings: in vivo
Mus musculus [15] = test: Dose normalized AUC (0 to t) in iv dosed mouse; format: ADME, organism-based; settings: in vivo
[16] = Clearance in iv dosed mouse; format: ADME, organism-based; settings: in vivo
[17] = target: T1, Voltage-gated potassium channel, KQT; KCNQ2(Kv7.2)/KCNQ3(Kv7.3) (Homo sapiens); test: Activation of human Kv7.2/7.3 assessed as difference in G-V midpoint between pre-compound and post-compound conditions at 3 uM at -90 mV holding potential by QPatch method; format: protein-complex assay
[18] = target: T1, Voltage-gated potassium channel, KQT; KCNQ2(Kv7.2)/KCNQ3(Kv7.3) (Homo sapiens); test: Activation of human wild type Kv7.2/7.3 expressed in CHO cells assessed as 86Rb efflux at 0.001 to 100 uM after 10 mins by microbeta liquid scintillation counting analysis; format: cell-based
[19] = Activation of human Kv7.2 W236L mutant/Kv7.3 W265L mutant expressed in CHO cells assessed as 86Rb efflux at 0.001 to 100 uM after 10 mins by microbeta liquid scintillation counting analysis; format: cell-based
[20] = Inhibition of carbachol-induced contraction in human bladder at 10 uM; format: tissue-based, Urinary bladder
Mus musculus [21] = test: Anti-seizure activity in CD-1 mouse model of pentylenetetrazol-induced tonic seizures assessed as effect on time to onset of seizure at 10 to 60 mg/kg, po; format: functional, organism-based
Mus musculus [22] = test: Anti-seizure activity in CD-1 mouse model of pentylenetetrazol-induced clonic seizures assessed as effect on time to onset of seizure at 10 to 60 mg/kg, po; format: functional, organism-based
[23] = target: T1, Voltage-gated potassium channel, KQT; KCNQ2(Kv7.2)/KCNQ3(Kv7.3) (Homo sapiens); test: Activation of human Kv7.2/7.3 assessed as difference in G-V midpoint between pre-compound and post-compound conditions at 0.4 uM at -90 mV holding potential by QPatch method; format: protein-complex assay
[24] = target: T1, Voltage-gated potassium channel, KQT; KCNQ2(Kv7.2)/KCNQ3(Kv7.3) (Homo sapiens); test: Activation of human Kv7.2/7.3 assessed as difference in G-V midpoint between pre-compound and post-compound conditions at 0.016 uM at -90 mV holding potential by QPatch method; format: protein-complex assay
[25] = target: T1, Voltage-gated potassium channel, KQT; KCNQ2(Kv7.2)/KCNQ3(Kv7.3) (Homo sapiens); test: Activation of human Kv7.2/7.3 assessed as difference in G-V midpoint between pre-compound and post-compound conditions at 0.08 uM at -90 mV holding potential by QPatch method; format: protein-complex assay
[26] = target: T1, Voltage-gated potassium channel, KQT; KCNQ2(Kv7.2)/KCNQ3(Kv7.3) (Homo sapiens); test: Activation of human Kv7.2/7.3 assessed as difference in G-V midpoint between pre-compound and post-compound conditions at 10 uM at -90 mV holding potential by QPatch method; format: protein-complex assay
[27] = target: T1, Voltage-gated potassium channel, KQT; KCNQ2(Kv7.2)/KCNQ3(Kv7.3) (Homo sapiens); test: Activation of human Kv7.2/7.3 assessed as difference in G-V midpoint between pre-compound and post-compound conditions at 2 uM at -90 mV holding potential by QPatch method; format: protein-complex assay
[28] = Clearance in human liver microsomes; format: ADME, microsome

Voltage-gated potassium channel, KQT; KCNQ2(Kv7.2)/KCNQ3(Kv7.3), sequence (O43526 whole entry): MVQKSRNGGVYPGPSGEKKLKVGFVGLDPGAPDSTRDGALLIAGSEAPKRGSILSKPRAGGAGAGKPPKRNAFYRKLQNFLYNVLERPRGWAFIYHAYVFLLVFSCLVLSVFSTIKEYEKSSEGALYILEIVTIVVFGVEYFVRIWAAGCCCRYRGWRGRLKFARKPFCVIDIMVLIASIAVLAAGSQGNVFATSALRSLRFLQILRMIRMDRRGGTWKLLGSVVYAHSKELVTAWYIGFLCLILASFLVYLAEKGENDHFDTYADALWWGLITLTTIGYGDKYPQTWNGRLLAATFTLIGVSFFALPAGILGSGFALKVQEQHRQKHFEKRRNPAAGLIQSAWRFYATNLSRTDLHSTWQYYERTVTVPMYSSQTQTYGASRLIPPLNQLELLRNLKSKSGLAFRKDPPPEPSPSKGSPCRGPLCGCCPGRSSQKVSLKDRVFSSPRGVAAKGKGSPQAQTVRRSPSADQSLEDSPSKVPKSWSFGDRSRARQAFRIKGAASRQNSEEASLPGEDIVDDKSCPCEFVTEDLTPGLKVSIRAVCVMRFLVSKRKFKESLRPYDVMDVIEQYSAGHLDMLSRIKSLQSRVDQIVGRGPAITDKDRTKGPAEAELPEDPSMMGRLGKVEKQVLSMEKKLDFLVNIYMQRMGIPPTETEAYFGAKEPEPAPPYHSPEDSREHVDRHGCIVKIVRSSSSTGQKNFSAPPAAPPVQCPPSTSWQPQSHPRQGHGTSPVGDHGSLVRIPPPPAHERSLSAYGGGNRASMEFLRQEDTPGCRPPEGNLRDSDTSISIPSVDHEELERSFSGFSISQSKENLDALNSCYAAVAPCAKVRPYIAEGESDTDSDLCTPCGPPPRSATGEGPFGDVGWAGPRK
Voltage-gated potassium channel, KQT; KCNQ2(Kv7.2)/KCNQ3(Kv7.3), sequence (O43525 whole entry): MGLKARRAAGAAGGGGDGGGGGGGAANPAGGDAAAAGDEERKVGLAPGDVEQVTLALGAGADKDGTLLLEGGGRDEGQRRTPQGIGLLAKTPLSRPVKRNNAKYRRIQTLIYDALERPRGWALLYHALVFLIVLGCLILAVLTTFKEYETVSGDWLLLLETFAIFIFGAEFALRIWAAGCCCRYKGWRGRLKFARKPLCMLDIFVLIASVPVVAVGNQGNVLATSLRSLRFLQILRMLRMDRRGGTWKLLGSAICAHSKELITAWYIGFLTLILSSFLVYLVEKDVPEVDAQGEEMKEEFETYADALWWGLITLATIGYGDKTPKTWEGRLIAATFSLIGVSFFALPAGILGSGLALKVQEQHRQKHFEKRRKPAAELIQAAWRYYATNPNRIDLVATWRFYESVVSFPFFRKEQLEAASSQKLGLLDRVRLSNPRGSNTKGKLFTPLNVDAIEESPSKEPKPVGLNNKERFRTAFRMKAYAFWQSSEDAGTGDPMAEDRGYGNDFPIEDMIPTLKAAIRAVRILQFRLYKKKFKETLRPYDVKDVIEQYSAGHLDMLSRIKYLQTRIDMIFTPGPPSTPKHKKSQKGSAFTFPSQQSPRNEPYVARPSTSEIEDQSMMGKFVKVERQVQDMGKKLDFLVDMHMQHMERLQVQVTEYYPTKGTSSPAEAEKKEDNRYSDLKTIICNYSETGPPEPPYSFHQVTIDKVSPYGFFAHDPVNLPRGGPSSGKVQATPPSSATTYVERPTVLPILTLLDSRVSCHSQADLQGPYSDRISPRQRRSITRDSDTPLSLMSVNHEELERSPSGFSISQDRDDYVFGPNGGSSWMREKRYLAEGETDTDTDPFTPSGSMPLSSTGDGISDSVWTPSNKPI
Voltage-gated potassium channel KCNQ3/KCNQ5, sequence (O43525 whole entry): as above
Voltage-gated potassium channel KCNQ3/KCNQ5, sequence (Q9NR82 whole entry): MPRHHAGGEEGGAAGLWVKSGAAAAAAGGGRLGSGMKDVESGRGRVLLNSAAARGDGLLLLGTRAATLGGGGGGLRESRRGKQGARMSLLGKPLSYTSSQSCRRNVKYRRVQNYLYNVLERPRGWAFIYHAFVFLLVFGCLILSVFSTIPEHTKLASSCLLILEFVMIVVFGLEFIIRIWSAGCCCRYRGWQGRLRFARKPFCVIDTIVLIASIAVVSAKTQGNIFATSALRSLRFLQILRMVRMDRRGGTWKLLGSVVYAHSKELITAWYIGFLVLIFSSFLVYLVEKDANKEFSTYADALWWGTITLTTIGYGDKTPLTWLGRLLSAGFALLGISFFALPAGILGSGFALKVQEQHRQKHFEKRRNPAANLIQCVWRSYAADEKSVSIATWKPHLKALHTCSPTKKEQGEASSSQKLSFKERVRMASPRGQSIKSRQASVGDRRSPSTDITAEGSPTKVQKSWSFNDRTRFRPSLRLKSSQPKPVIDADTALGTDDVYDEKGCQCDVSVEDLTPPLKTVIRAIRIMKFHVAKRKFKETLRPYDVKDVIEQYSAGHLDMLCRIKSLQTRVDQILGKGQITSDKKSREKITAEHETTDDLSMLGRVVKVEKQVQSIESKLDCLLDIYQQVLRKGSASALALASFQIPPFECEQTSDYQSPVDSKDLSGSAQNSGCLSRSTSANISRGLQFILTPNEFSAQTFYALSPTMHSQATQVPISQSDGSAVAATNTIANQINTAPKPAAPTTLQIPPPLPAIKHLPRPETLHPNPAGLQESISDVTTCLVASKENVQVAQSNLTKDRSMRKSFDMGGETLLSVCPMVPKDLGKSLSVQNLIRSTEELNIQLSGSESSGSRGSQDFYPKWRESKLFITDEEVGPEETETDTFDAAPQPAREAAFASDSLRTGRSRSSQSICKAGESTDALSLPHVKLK

| SMILES | %max [1] [%] | EC50 [2] [nM] | EC50 [3] [nM] | EC50 [4] [nM] | efflux ratio (P-gp) | solubility kinetic [5] [µM] | Activity [18] [µM] | Activity [19] [µM] | further results |
| --- | --- | --- | --- | --- | --- | --- | --- | --- | --- |
| C[C@H](NC(=O)[C@H]1CC(F)(F)CC[C@@H]1c1ccccc1)c1ccccc1 | 140 | 4000 | 200 to 400 | 400 | < 2 | 25 (≈ 8.59 µg/mL) |  |  |  |
| C[C@H](NC(=O)c1cc(C(F)(F)F)ccc1Oc1ccccc1)c1cccc(S(C)(=O)=O)c1 | 134 |  | 40 |  | < 2 | 57 (≈ 26.4 µg/mL) |  |  |  |
| O=C(N[C@@H](CO)c1cccc(Cl)c1)[C@H]1CC(F)(F)CC[C@@H]1c1ccccc1 | 141 | 100 | 100 to 300 | 360 | < 2 | 318 (≈ 125 µg/mL) |  |  | V1/2 [6]: 29.5 mV; V1/2 [7]: 21 mV; V1/2 [8]: 10.2 mV; V1/2 [9]: 1.8 mV; V1/2 [10]: 27.8 mV; Kp [11]: 0.8; Activity (Mus musculus [12]): Dose-dependent effect; IC50 [13]: 280 nM; Activity (Mus musculus [14]): Non-Toxic; AUCt/dose (Mus musculus [15]): 0.51 µg·h/mL; clearance [16]: 48 mL/min/kg |
| Cc1cc(C)c(NC(=O)C2CC3CCC2C3)c(C)c1 (stereo unspecified) |  | 1600 | 40 | 500 |  |  | 0.04 | > 11 | V1/2 [17]: 24.7 to 28.4 mV |
| O=C(N[C@@H](CO)c1cccc(C(F)(F)F)c1)[C@H]1CC(F)(F)CC[C@@H]1c1ccccc1 | 96 | 20 | 50 to 80 | 250 | < 2 | 119 (≈ 50.9 µg/mL) |  |  |  |
| CS(=O)(=O)c1cccc([C@H](CO)NC(=O)c2cc(C(F)(F)F)ccc2Oc2ccccc2)c1 | 77 |  | 80 |  | < 2 | 11 (≈ 5.27 µg/mL) |  |  |  |
| C[C@H](NC(=O)[C@H]1CCCC[C@@H]1c1ccccc1)c1ccccc1 | 115 |  | 250 |  | < 2 | 57 (≈ 17.5 µg/mL) | 0.1 | > 30 |  |
| CS(=O)(=O)c1cccc(CNC(=O)c2cc(C(F)(F)F)ccc2Oc2ccccc2)c1 | 245 |  | 160 |  | < 2 | 23 (≈ 10.3 µg/mL) | 0.05 | > 30 |  |
| CCOC(=O)Nc1ccc(NCc2ccc(F)cc2)cc1N |  |  |  |  |  |  | 0.32 | > 30 |  |
| CS(=O)(=O)c1cccc(CNC(=O)c2cc(S(F)(F)(F)(F)F)ccc2Oc2ccccc2)c1 | 185 |  | 80 |  | < 2 | 7 (≈ 3.55 µg/mL) |  |  |  |
| O=C(Nc1ccc(Cl)nc1)c1ccc(F)c(F)c1 |  | > 10000 | 460 | > 10000 |  |  | 0.46 | 0.43 to 1.81 | Activity (Mus musculus [12]): Dose-dependent effect; Activity (Mus musculus [14]): Non-Toxic |
| CS(=O)(=O)c1cccc([C@H](CO)NC(=O)c2cc(S(F)(F)(F)(F)F)ccc2Oc2ccccc2)c1 | 101 | > 10000 | 20 to 60 | 80 | < 2 | 121 (≈ 65 µg/mL) |  |  | inhibition (INH) [20]: Not Active; Activity (Mus musculus [21]): Active; Activity (Mus musculus [22]): Active |
| O=C(N[C@@H](CO)c1ccccc1)[C@H]1CCCC[C@@H]1c1ccccc1 | 165 |  | 790 |  | < 2 | 455 (≈ 147 µg/mL) |  |  |  |
| C[C@H](NC(=O)c1cc(F)c(F)cc1Oc1ccccc1)c1cccc(S(C)(=O)=O)c1 | 132 | 160 | 130 to 200 | 200 | < 2 | 145 (≈ 62.6 µg/mL) |  |  | V1/2 [23]: 14.3 mV; Activity (Mus musculus [21]): Active; V1/2 [24]: 0.4 mV; Activity (Mus musculus [22]): Active; V1/2 [25]: 5.1 mV; Kp [11]: 1.3; Activity (Mus musculus [12]): Dose-dependent effect; IC50 [13]: 110 nM; V1/2 [26]: 26.8 mV; Activity (Mus musculus [14]): Non-Toxic; V1/2 [27]: 23.1 mV; AUCt/dose (Mus musculus [15]): 0.33 µg·h/mL; clearance [16]: 31 mL/min/kg |
| O=C(N[C@@H](CO)c1ccccc1)[C@H]1CC(F)(F)CC[C@@H]1c1ccccc1 | 108 |  | 1300 |  | < 2 | 332 (≈ 119 µg/mL) |  |  |  |
| CS(=O)(=O)c1cccc(CNC(=O)c2cc(C(F)(F)F)ccc2Sc2ccccc2)c1 | 175 |  | 200 |  | < 2 | 34 (≈ 15.8 µg/mL) | 0.02 | > 30 | CLH [28]: > 3 mL/min/g |

From ChEMBL document CHEMBL4257569, “Novel KV7 ion channel openers for the treatment of epilepsy and implications for detrusor tissue contraction” (Bioorg Med Chem Lett, 2018)
